Assay results: PMC6322912 (Biochemistry, 2018)

Columns and labels:
SAMHD1 [1] = target: T1, SAMHD1 (Homo sapiens, UniProt Q9Y3Z3); assay: Dose–response SAMHD1 dNTPase assay; assay type: biochemical; conditions: for inhibition at 500 µM: read-out: SAMHD1 inhibition in dose–response dNTPase assays
SAMHD1 [2] = target: T1, SAMHD1; assay: b4NPP–SAMHD1 HTS; assay type: biochemical; conditions: increasing concentrations of dGTP; normalized to no dGTP
In short: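 Recombinant SAMHD1 was expressed in E. coli BL21* as an MBP fusion, tag-cleaved, and purified by heparin and size-exclusion chromatography. Nucleotide was added, then 2 mM final b4NPP. A410 was read over 45 min; rates came from 0–20 min slopes, with no-enzyme baseline.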

T1 sequence (Q9Y3Z3 whole entry): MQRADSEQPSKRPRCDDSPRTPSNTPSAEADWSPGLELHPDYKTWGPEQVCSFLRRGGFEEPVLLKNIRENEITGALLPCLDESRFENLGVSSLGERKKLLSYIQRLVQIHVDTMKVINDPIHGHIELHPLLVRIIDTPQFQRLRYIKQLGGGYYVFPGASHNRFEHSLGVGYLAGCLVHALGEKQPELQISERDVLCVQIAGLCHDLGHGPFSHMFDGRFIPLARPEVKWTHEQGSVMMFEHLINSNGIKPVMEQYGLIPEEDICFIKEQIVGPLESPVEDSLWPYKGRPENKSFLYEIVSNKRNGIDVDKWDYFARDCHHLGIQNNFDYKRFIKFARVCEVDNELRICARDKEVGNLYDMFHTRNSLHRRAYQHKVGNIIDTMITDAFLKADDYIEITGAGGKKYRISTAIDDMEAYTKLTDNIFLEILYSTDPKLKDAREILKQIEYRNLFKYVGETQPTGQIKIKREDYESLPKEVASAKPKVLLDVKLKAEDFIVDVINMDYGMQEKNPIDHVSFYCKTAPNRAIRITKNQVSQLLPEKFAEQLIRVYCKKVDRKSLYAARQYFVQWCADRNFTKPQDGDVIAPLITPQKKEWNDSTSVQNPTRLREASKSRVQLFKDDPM

SMILES | IC50 (SAMHD1 [1]) [µM] | other results
CC1=C(CC(=O)O)c2cc(F)ccc2/C1=C\c1ccc([S+](C)[O-])cc1 (stereo not shown) [Sulindac] | < 250 | –
CC1=C(/C=C/C(C)=C/C=C/C(C)=C/C(=O)O)C(C)(C)CCC1 [retinoic acid] | < 250 | –
CCCCCOC(=O)Nc1nc(=O)n([C@@H]2O[C@H](C)[C@@H](O)[C@H]2O)cc1F [Capecitabine] | – | inhibition at 500 µM (SAMHD1 [1]): ~25%
Nc1nc2c(ncn2[C@H]2C[C@H](O)[C@@H](COP(=O)(O)OP(=O)(O)OP(=O)(O)O)O2)c(=O)[nH]1 [dGTP] | – | Inhibition of SAMHD1-mediated b4NPP hydrolysis (SAMHD1 [2]): completely inhibited
CC(C)(O)c1ccccc1CC[C@@H](SCC1(CC(=O)O)CC1)c1cccc(/C=C/c2ccc3ccc(Cl)cc3n2)c1 [Montelukast] | < 250 | –
CC(=O)CCCCn1c(=O)c2c(ncn2C)n(C)c1=O [Pentoxifylline] | – | inhibition at 500 µM (SAMHD1 [1]): ~25%
COC(=O)c1ccc(O)c2nc3c(C=O)c(O)cc(O)c3nc12 [Lomofungin] | < 250 | –
N[C@@H](Cc1cc(I)c(Oc2cc(I)c(O)c(I)c2)c(I)c1)C(=O)O [L-Thyroxine] | < 250 | –
CC[C@H](c1ccc(O)cc1)[C@@H](CC)c1ccc(O)cc1 [Hexestrol] | < 250 | –
Nc1cc(-c2ccncc2)c[nH]c1=O [Amrinone] | < 250 | –
CN1C[C@H](C(=O)N[C@]2(C)O[C@@]3(O)[C@@H]4CCCN4C(=O)[C@H](Cc4ccccc4)N3C2=O)C=C2c3cccc4[nH]cc(c34)C[C@H]21 [Ergotamine] | < 250 | –
Nc1nc2c(ncn2[C@H]2C[C@H](O)[C@@H](COP(O)(=S)OP(=O)(O)OP(=O)(O)O)O2)c(=O)[nH]1 (stereo partly drawn) [dGTPαS, deoxyguanosine triphosphate α S] | – | Inhibition of preactivated SAMHD1 dCTPase activity (SAMHD1 [1]; 150 μM dCTP substrate, tetramer preformed with 10 μM GTP and 25 μM dATPαS): inhibition
Nc1nc2c(ncn2CCC(CO)CO)c(=O)[nH]1 [Penciclovir] | – | inhibition at 500 µM (SAMHD1 [1]): ~25%
